PGC1a Ac signal – raises PGC1a acetylation signal in U2OS cells | U2OS PGC1a acetylation AlphaScreen, overnight | activation, % at 15.6 µM | 0.21% of 350,000 active | AID 651723;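 active = every replicate reaching activation of at least 50%, whatever the mean replicate activation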;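 note: hits raise the AlphaScreen acetylation signal above neutral controls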
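detection = AlphaScreen lysate read | assay system = U2OS cells expressing flag-PGC1a plus GCN5 | input = 7000 cells/well | dosing = one concentration | times = compound overnight at 37 °C, each detection step 1 h RT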
A number is an active result; - = inactive. The full list was thinned out, with hits kept by preference.

SMILES | PGC1a Ac signal
Cc1cccc(NS(=O)(=O)c2ccc(NC(=O)CN(c3cc([N+](=O)[O-])ccc3C)S(C)(=O)=O)cc2)c1 | 378
Cc1ccc(NC(=O)c2ccccc2)cc1-n1cnnn1 | -
Nc1c(C(=O)Nc2ccccc2)sc2ncc([N+](=O)[O-])cc12 | 84
O=C(Nc1cccc(Cl)c1)Nc1ccc2c(c1)OCO2 | -
O=[N+]([O-])c1cc(F)c2cccnc2c1O | -
O=[N+]([O-])c1ccc(/C=N/n2c(CO)nc3ccccc32)s1 | 53
Cc1cc(Sc2nnc(N)s2)c2ccccc2n1 | 59
C=CCNS(=O)(=O)c1cccc2cc(C(=O)O)c(O)cc12 | -
CC(C)NC(=O)Nc1ccc2c(c1)C(=O)N([C@@H](C)CO)C[C@@H](C)[C@H](CN(C)Cc1ccc(C(=O)O)cc1)OCCCC[C@H](C)O2 | -
OC[C@H]1O[C@@H](n2cnc3c(NCc4ccco4)ncnc32)[C@H](O)[C@@H]1O | 72
Nc1nc(SCC(=O)Nc2ccccc2Sc2ccc(Cl)cc2)n[nH]1 | 89.2
Cc1cc(N)c2cc(NC(=O)/C=C/c3ccccc3Cl)ccc2n1 | -
CCN(CC)C1CC(=O)N(c2ccc(Br)cc2)C1=O (stereo not given) | -
CC(c1ccccc1)N1C(=O)NC(NC(=O)c2cccnc2)(C(F)(F)F)C1=O (stereo not given) | 74
COc1ccc(CCNC(=O)COC(=O)c2ccco2)cc1OC | 108
COc1cccc(/C=N/NC(=O)c2ccc(-n3cnnn3)cc2)c1 | 83.5
Cc1ccccc1-c1nc(C(=O)NCC2CCCO2)cc2c1[nH]c1ccccc12 (stereo not given) | 61
Oc1ccc(/C=N/Nc2nc(-c3ccc(Cl)cc3)cc(C(F)(F)F)n2)cc1 | -
CCOc1ccc(S(=O)(=O)/N=C(/Nc2ccc(C(C)=O)cc2)c2ccccc2)cc1 | 66
CC(C)CC#Cc1ccc2c(c1)O[C@H](CN(C)C)[C@@H](C)CN([C@H](C)CO)S2(=O)=O | 59
CC(=O)Cc1nsc(NC(=O)c2cccc(F)c2)n1 | -
Cc1ccccc1S(=O)(=O)NCC[C@@H]1CC[C@@H](NC(=O)C2CCOCC2)[C@H](CO)O1 | -
Cc1ccc(CN(C(=O)Cn2nnc3ccccc32)C(C(=O)NCc2ccco2)c2cccs2)cc1 (stereo not given) | -
Cc1cc(C(=O)OCC(=O)N(C)c2ccccc2)ccc1[N+](=O)[O-] | -
C/C(=N\NC(=O)CN1CCCCC1)c1ccccc1O | -
SMILES | PGC1a Ac signal
COc1ccc(-c2cc(C(F)(F)F)nc(S(C)(=O)=O)n2)cc1 | 66
C#CCN(C[C@@H]1[C@@H](OC(=O)NC2CCCC2)[C@@H](OC(=O)NC2CCCC2)Cn2c(=O)ccc(=O)n21)S(=O)(=O)c1ccc(C)cc1 | 111
COc1cc(CCC(=O)Nc2cc(C)cc(C)c2)cc(OC)c1OC | -
Cc1ccc(S(=O)(=O)N2CCCC2)cc1C(=O)O | -
Cc1nn(-c2ccccc2)c(Cl)c1C(=O)N1CCN(c2ncnc3c2cnn3-c2ccccc2)CC1 | -
O=C(N/N=C/c1ccc([N+](=O)[O-])o1)c1cc2ccccc2o1 | 329.5
CO[C@H]1CN(C)C(=O)c2ccc(NC(=O)C3CCOCC3)cc2OC[C@@H](C)N(C)C[C@@H]1C | -
CC(C)n1c(=S)[nH]c2cc(Cl)ccc21 | -
Cn1ncc(C(=O)Nc2ccc(Cl)cc2)c1C(F)(F)F | -
CSc1nn(-c2ccc(C(=O)OC(C(=O)NC(N)=O)C(C)C)cc2)c(=S)s1 (stereo not given) | -
COc1ccccc1/C=C/c1nc2ccc(OC(C)=O)cc2c(=O)o1 | -
O=C(/C=C/c1ccccc1)CC(O)(c1ccccc1)C(F)(F)C(F)F (stereo not given) | -
CC(C)(O)C#Cc1ccc(C(=O)NC(CCCNC(N)=O)C(=O)O)s1 (stereo not given) | -
OC(c1cc(C(F)(F)F)nc2c(C(F)(F)F)cccc12)C1CCCCN1 (stereo not given) | 78
COc1ccc(/C=N/NC(=O)c2ccn[nH]2)cc1CN1CCOCC1 | -
C/C=C/Cn1c(SCc2ccc(Cl)cc2)nc2c1c(=O)[nH]c(=O)n2C | -
COCC#Cc1ccc2c(c1)O[C@H](CN(C)C(=O)CN(C)C)[C@@H](C)CN([C@@H](C)CO)S2(=O)=O | -
C[C@H]1CN([C@@H](C)CO)C(=O)c2cc(C#CC(C)(C)O)cnc2O[C@@H]1CN(C)C(=O)C1CCC1 | -
O=C(NCc1cccnc1)/C(=C\c1ccc(-c2cccc(Cl)c2)o1)S(=O)(=O)c1ccccc1 | 75.5
CS(=O)(=O)c1ncc(Cl)c(C(=O)Nc2ccc(N3CCOCC3)cc2)n1 | 81
COc1ccc2nc3cc(Cl)ccc3c(Nc3cc(CN4CCCC4)c(O)c(CN4CCCC4)c3)c2n1 | -
C[C@@H]1CN([C@H](C)CO)C(=O)CCCn2nncc2CO[C@H]1CN(C)C(=O)Nc1cccc(F)c1 | -
CN(Cc1ccccc1)S(=O)(=O)c1ccc(S(=O)(=O)N(Cc2ccc(F)cc2)C2CCCC2)cc1 | -
CCOc1ccc(N(CC(=O)Nc2ccccc2OC)S(=O)(=O)c2ccccc2)cc1 | -
O=C(O)c1cccc(N2C(=O)CSC2c2c(F)cccc2Cl)c1 (stereo not given) | 56.3
SMILES | PGC1a Ac signal
COc1ccc(-c2cc(C(=O)O)[nH]n2)cc1OC | -
COc1cccc(S(=O)(=O)N2C[C@@H]3N[C@H](C2)C3c2ccc(-c3ccccc3C)cc2)c1 (stereo not given in full) | 242.1
N#Cc1sc2nccc(Nc3ccccc3)c2c1N | -
N#C[C@@H]1[C@@H](c2ccc(-c3ccccc3)cc2)[C@@H](CO)N1C(=O)Cc1ccncc1 | -
CO[C@@H]1CN(C)C(=O)c2cc(NS(=O)(=O)c3ccc(Cl)cc3)ccc2OC[C@H](C)N(C)C[C@H]1C | -
Cc1cc(OCC(=O)NNC(=O)c2cnccn2)cc(C)c1Cl | -
CCCCCCNC(=O)c1ncn[nH]1 | -
CC1=Nc2ccccc2N=C(NC(=O)CN2CCN(c3ccccc3)CC2)C1c1ccccc1 (stereo not given) | -
O=C(CSc1nc2ccccc2c(=O)n1CC1CCCO1)N1CCN(c2ccccc2)CC1 (stereo not given) | -
CCOC(=O)C1CN(S(=O)(=O)c2ccc(C)cc2)c2cc(S(=O)(=O)CC)ccc2O1 (stereo not given) | 53.6
O=C(N=Nc1c(O)[nH]c2ccccc12)c1cc(-c2cccs2)[nH]n1 | -
Cc1ccc(S(=O)(=O)/N=C2\C=C(Nc3ccc(O)cc3)C(=O)c3ccccc32)cc1 | -
O=C(COC(=O)c1ccccc1C(=O)c1ccc(Cl)c([N+](=O)[O-])c1)NC1CC1 | 94.4
C[C@@H]1CN([C@H](C)CO)C(=O)c2cc(NC(=O)Cc3ccccc3)ccc2O[C@@H]1CN(C)Cc1ccncc1 | -
Cc1ccc(S(=O)(=O)N2CCCCC2C(=O)O)cc1 (stereo not given) | -
CCOC(=O)C1=C[C@@H](C(C)(C)C)N(S(=O)(=O)c2ccc(C)cc2)[C@H]1c1cccc2ccccc12 | 100
Cc1cccc(NC(=O)CCC(=O)N/N=C/c2ccc(O)cc2O)c1 | 51
CC(C)(c1ccccc1)c1ccc(OCCCNCCO)cc1 | 88
CC(C)CCC1=NN(C(=O)c2ccco2)C(O)(C(F)(F)F)C1 (stereo not given) | -
COc1cccc(-n2c(-c3cccc(S(=O)(=O)N(C)C)c3)n[nH]c2=S)c1 | -
O=C1/C(=C/c2ccc(N3CCOCC3)o2)SC(=Nc2ccccc2)N1CCc1c[nH]c2ccccc12 | -
CCCCNC(=O)C1CCN(Cc2ccccn2)CC1 | -
